“And” between values parts separate entries of the source, which are not always exact repeats. Equal values may be shown once.
Tested on: Fibroblast
Test: Multiplex assay against human fibroblast
Assay type: toxicity, cell-based
Conditions: number of replicates 2
Procedure, shortened: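 Imaging took place on a CQ1 microscope at 37°C and 5% CO2 once compound had been added to live cells stained at seeding with Hoechst33342, BioTracker Green Microtubule Cytoskeleton Dye, MitoTracker Red and Annexin V Alexa Fluor 680. CellPathfinder machine-learning gating classed cells as Hoechst high-intensity objects or normal cells, classed normal cells as having healthy, pyknosed or fragmented nuclei, and classed pyknosed cells as mitotic or apoptotic. Tubulin, mitochondrial-mass and membrane-permeability phenotypes are per cents of the healthy-nucleus cells.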

[1] = 12 h, 1 µM, compound concentration 1 uM
[2] = 12 h, 10 µM, compound concentration 10 uM
[3] = 24 h, 1 µM, compound concentration 1 uM
[4] = 24 h, 10 µM, compound concentration 10 uM
[5] = 48 h, 1 µM, compound concentration 1 uM
[6] = 48 h, 10 µM, compound concentration 10 uM

SMILES: COc1ccc(CC[C@@H](OC(=O)[C@@H]2CCCCN2C(=O)[C@H](c2cc(OC)c(OC)c(OC)c2)C2CCCCC2)c2cccc(OCCN3CCOCC3)c2)cc1OC
- Population Apoptotic (%) [1]: 42% and 47%
- Population Fragmented Nuclei (%) [1]: 12% and 11%
- Population Healthy Nuclei (%) [1]: 65% and 64%
- Population Hoechst High Intensity Objects (%) [1]: 0%
- Population Membrane Permeable-Phenotype (%) [1]: 20%
- Population Mitochondria Different-Phenotype (%) [1]: 7% and 2%
- Population Mitotic Cells (%) [1]: 57% and 52%
- Population Normal (%) [1]: 100% and 99%
- Population Pyknosed Nuclei (%) [1]: 21% and 23%
- Population Tubulin-Different-Phenotype (%) [1]: 81% and 69%
- Total Cell Count [1]: 227 and 146
- Population Apoptotic (%) [2]: 51% and 55%
- Population Fragmented Nuclei (%) [2]: 14% and 19%
- Population Healthy Nuclei (%) [2]: 60% and 59%
- Population Hoechst High Intensity Objects (%) [2]: 0%
- Population Membrane Permeable-Phenotype (%) [2]: 25% and 21%
- Population Mitochondria Different-Phenotype (%) [2]: 14% and 11%
- Population Mitotic Cells (%) [2]: 48% and 44%
- Population Normal (%) [2]: 99% and 100%
- Population Pyknosed Nuclei (%) [2]: 24% and 20%
- Population Tubulin-Different-Phenotype (%) [2]: 89% and 84%
- Total Cell Count [2]: 188 and 273
- Population Apoptotic (%) [3]: 50% and 59%
- Population Fragmented Nuclei (%) [3]: 7% and 20%
- Population Healthy Nuclei (%) [3]: 67% and 51%
- Population Hoechst High Intensity Objects (%) [3]: 0%
- Population Membrane Permeable-Phenotype (%) [3]: 10% and 9%
- Population Mitochondria Different-Phenotype (%) [3]: 14%
- Population Mitotic Cells (%) [3]: 50% and 40%
- Population Normal (%) [3]: 99% and 100%
- Population Pyknosed Nuclei (%) [3]: 24% and 28%
- Population Tubulin-Different-Phenotype (%) [3]: 74% and 65%
- Total Cell Count [3]: 207 and 148
- Population Apoptotic (%) [4]: 66% and 71%
- Population Fragmented Nuclei (%) [4]: 14% and 20%
- Population Healthy Nuclei (%) [4]: 59% and 56%
- Population Hoechst High Intensity Objects (%) [4]: 0%
- Population Membrane Permeable-Phenotype (%) [4]: 15% and 6%
- Population Mitochondria Different-Phenotype (%) [4]: 24% and 45%
- Population Mitotic Cells (%) [4]: 33% and 28%
- Population Normal (%) [4]: 99%
- Population Pyknosed Nuclei (%) [4]: 26% and 22%
- Population Tubulin-Different-Phenotype (%) [4]: 86% and 89%
- Total Cell Count [4]: 193 and 253
- Population Apoptotic (%) [5]: 71% and 82%
- Population Fragmented Nuclei (%) [5]: 6% and 14%
- Population Healthy Nuclei (%) [5]: 77% and 66%
- Population Hoechst High Intensity Objects (%) [5]: 0%
- Population Membrane Permeable-Phenotype (%) [5]: 8% and 17%
- Population Mitochondria Different-Phenotype (%) [5]: 3% and 10%
- Population Mitotic Cells (%) [5]: 28% and 17%
- Population Normal (%) [5]: 100% and 99%
- Population Pyknosed Nuclei (%) [5]: 16% and 18%
- Population Tubulin-Different-Phenotype (%) [5]: 61% and 51%
- Total Cell Count [5]: 199 and 150
- Population Apoptotic (%) [6]: 85% and 80%
- Population Fragmented Nuclei (%) [6]: 22% and 29%
- Population Healthy Nuclei (%) [6]: 59% and 55%
- Population Hoechst High Intensity Objects (%) [6]: 1% and 0%
- Population Membrane Permeable-Phenotype (%) [6]: 20% and 8%
- Population Mitochondria Different-Phenotype (%) [6]: 27% and 30%
- Population Mitotic Cells (%) [6]: 14% and 20%
- Population Normal (%) [6]: 98% and 99%
- Population Pyknosed Nuclei (%) [6]: 17% and 15%
- Population Tubulin-Different-Phenotype (%) [6]: 91%
- Total Cell Count [6]: 195 and 265

SMILES: CC(C)N1CCN(Cc2cnc(-c3cc(-c4cccc5[nH]ccc45)cc4[nH]ncc34)o2)CC1 [NEMIRALISIB]
- Population Apoptotic (%) [1]: 48% and 43%
- Population Fragmented Nuclei (%) [1]: 10%
- Population Healthy Nuclei (%) [1]: 72% and 64%
- Population Hoechst High Intensity Objects (%) [1]: 0%
- Population Membrane Permeable-Phenotype (%) [1]: 6% and 3%
- Population Mitochondria Different-Phenotype (%) [1]: 2% and 0%
- Population Mitotic Cells (%) [1]: 51% and 56%
- Population Normal (%) [1]: 100% and 99%
- Population Pyknosed Nuclei (%) [1]: 16% and 24%
- Population Tubulin-Different-Phenotype (%) [1]: 19% and 9%
- Total Cell Count [1]: 206 and 286
- Population Apoptotic (%) [2]: 32% and 38%
- Population Fragmented Nuclei (%) [2]: 7% and 15%
- Population Healthy Nuclei (%) [2]: 63% and 69%
- Population Hoechst High Intensity Objects (%) [2]: 0% and 2%
- Population Membrane Permeable-Phenotype (%) [2]: 7%
- Population Mitochondria Different-Phenotype (%) [2]: 6% and 12%
- Population Mitotic Cells (%) [2]: 67% and 61%
- Population Normal (%) [2]: 100% and 97%
- Population Pyknosed Nuclei (%) [2]: 28% and 15%
- Population Tubulin-Different-Phenotype (%) [2]: 58% and 61%
- Total Cell Count [2]: 207 and 263
- Population Apoptotic (%) [3]: 50% and 62%
- Population Fragmented Nuclei (%) [3]: 8% and 10%
- Population Healthy Nuclei (%) [3]: 70%
- Population Hoechst High Intensity Objects (%) [3]: 0%
- Population Membrane Permeable-Phenotype (%) [3]: 7%
- Population Mitochondria Different-Phenotype (%) [3]: 2% and 1%
- Population Mitotic Cells (%) [3]: 50% and 37%
- Population Normal (%) [3]: 100%
- Population Pyknosed Nuclei (%) [3]: 20% and 19%
- Population Tubulin-Different-Phenotype (%) [3]: 25% and 11%
- Total Cell Count [3]: 201 and 273
- Population Apoptotic (%) [4]: 52% and 71%
- Population Fragmented Nuclei (%) [4]: 5% and 15%
- Population Healthy Nuclei (%) [4]: 72% and 68%
- Population Hoechst High Intensity Objects (%) [4]: 3% and 5%
- Population Membrane Permeable-Phenotype (%) [4]: 7% and 3%
- Population Mitochondria Different-Phenotype (%) [4]: 17% and 22%
- Population Mitotic Cells (%) [4]: 47% and 28%
- Population Normal (%) [4]: 96% and 95%
- Population Pyknosed Nuclei (%) [4]: 22% and 15%
- Population Tubulin-Different-Phenotype (%) [4]: 64% and 58%
- Total Cell Count [4]: 175 and 240
- Population Apoptotic (%) [5]: 54% and 64%
- Population Fragmented Nuclei (%) [5]: 11% and 12%
- Population Healthy Nuclei (%) [5]: 73% and 67%
- Population Hoechst High Intensity Objects (%) [5]: 0%
- Population Membrane Permeable-Phenotype (%) [5]: 9% and 3%
- Population Mitochondria Different-Phenotype (%) [5]: 3% and 0%
- Population Mitotic Cells (%) [5]: 45% and 35%
- Population Normal (%) [5]: 100%
- Population Pyknosed Nuclei (%) [5]: 15% and 19%
- Population Tubulin-Different-Phenotype (%) [5]: 15% and 7%
- Total Cell Count [5]: 214 and 290
- Population Apoptotic (%) [6]: 84% and 61%
- Population Fragmented Nuclei (%) [6]: 10% and 15%
- Population Healthy Nuclei (%) [6]: 69% and 68%
- Population Hoechst High Intensity Objects (%) [6]: 7% and 5%
- Population Membrane Permeable-Phenotype (%) [6]: 6% and 4%
- Population Mitochondria Different-Phenotype (%) [6]: 11% and 14%
- Population Mitotic Cells (%) [6]: 15% and 38%
- Population Normal (%) [6]: 92% and 94%
- Population Pyknosed Nuclei (%) [6]: 19% and 16%
- Population Tubulin-Different-Phenotype (%) [6]: 34% and 40%
- Total Cell Count [6]: 178 and 231
